{
  "source": "ChEMBL document CHEMBL1138216",
  "about": "“Design and synthesis of novel derivatives of the muscarinic agonist tetra(ethylene glycol)(3-methoxy-1,2,5-thiadiazol-4-yl) [3-(1-methyl-1,2,5,6-tetrahydropyrid-3-yl)-1,2,5-thiadiazol-4-yl] ether (CDD-0304): effects of structural modifications on the binding and activity at muscarinic receptor …” (J Med Chem, 2006)",
  "key": {"[1]": {"molecular_target": "T1, Muscarinic acetylcholine receptor M5 (Homo sapiens) (UniProt P08912)", "T1 sequence (whole entry)": "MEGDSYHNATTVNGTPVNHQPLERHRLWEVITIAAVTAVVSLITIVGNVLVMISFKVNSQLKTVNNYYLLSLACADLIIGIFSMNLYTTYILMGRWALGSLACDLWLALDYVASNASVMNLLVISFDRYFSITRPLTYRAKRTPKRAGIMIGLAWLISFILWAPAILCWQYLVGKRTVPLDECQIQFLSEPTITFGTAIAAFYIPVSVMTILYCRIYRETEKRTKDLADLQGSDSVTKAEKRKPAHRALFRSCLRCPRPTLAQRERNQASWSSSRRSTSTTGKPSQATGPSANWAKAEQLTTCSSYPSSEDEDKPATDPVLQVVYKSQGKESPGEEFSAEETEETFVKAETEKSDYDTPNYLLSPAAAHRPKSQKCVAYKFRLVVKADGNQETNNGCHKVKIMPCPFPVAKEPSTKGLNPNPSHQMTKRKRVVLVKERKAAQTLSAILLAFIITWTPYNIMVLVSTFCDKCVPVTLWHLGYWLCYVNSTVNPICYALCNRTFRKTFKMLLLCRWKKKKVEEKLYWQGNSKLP", "assay": "Agonist activity at human M5 receptor expressed in A9 L cells assessed as stimulation of phosphoinositide hydrolysis relative to carbachol", "format": "functional, cell-based", "conditions": "L929", "summary_of_the_method": "(§1)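 A9 L cells stably expressing the receptor, seeded 24 h, labelled overnight with 10 µCi/mL [3H]inositol in inositol-free DMEM; ligands in HBSS with 10 mM LiCl, 20 mM HEPES, 37 °C, 1 h; formic acid extraction, inositol phosphates counted by SPA beads.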"}, "[2]": {"molecular_target": "Muscarinic acetylcholine receptor M1 (Homo sapiens, UniProt P11229, E170K)", "sequence (P11229 whole entry E170K)": "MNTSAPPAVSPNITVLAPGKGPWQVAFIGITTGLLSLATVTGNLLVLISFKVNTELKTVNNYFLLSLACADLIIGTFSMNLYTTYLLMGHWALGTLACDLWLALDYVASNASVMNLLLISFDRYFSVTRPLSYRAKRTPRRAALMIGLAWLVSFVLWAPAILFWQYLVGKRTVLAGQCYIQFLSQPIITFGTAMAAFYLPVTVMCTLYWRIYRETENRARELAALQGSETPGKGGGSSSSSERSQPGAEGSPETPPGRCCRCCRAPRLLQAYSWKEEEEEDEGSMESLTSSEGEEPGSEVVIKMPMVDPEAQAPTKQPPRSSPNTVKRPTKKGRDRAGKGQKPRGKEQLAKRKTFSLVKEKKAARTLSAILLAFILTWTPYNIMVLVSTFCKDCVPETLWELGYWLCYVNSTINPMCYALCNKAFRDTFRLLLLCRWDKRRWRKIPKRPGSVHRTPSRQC", "format": "functional, cell-based, L929"}, "[3]": {"molecular_target": "Muscarinic acetylcholine receptor M1 (Homo sapiens, UniProt P11229, T192A)", "sequence (P11229 whole entry T192A)": "as the sequence (P11229 whole entry E170K) above, with K170E, T192A counted along it", "assay": "Inhibition of [3H](R)-QNB binding to human M1 receptor Thr192Ala mutant expressed in A9 L cells", "format": "cell-based, A9L"}, "[4]": {"molecular_target": "T2, Muscarinic acetylcholine receptor M1/M5 chimeric protein (Homo sapiens, UniProt P08912+P11229)", "T2 sequence (P11229 whole entry)": "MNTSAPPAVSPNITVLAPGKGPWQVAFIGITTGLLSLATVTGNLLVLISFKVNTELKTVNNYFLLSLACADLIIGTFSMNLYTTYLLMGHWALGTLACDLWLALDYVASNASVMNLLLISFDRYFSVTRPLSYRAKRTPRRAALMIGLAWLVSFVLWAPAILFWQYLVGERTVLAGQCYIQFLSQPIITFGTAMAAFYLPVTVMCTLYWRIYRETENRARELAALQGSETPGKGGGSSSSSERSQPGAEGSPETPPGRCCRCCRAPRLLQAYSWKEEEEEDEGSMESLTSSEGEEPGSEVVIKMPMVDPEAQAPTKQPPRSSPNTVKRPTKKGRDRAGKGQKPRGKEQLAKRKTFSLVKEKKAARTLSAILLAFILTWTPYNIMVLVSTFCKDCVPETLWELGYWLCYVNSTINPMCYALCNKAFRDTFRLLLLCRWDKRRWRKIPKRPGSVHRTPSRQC", "T2 sequence (P08912 whole entry)": "T1 sequence (whole entry)", "assay": "Inhibition of [3H](R)-QNB binding to human M1/M5(o2) chimeric receptor expressed in A9 L cells", "format": "cell-based, A9L"}, "[5]": {"tested_on": "T3, Muscarinic acetylcholine receptor M1 (Homo sapiens), P11229 [Q185E]", "T3 sequence (whole entry)": "T2 sequence (P11229 whole entry) with Q185E", "assay": "Agonist activity at human M1 receptor Q185E mutant expressed in A9 L cells assessed as stimulation of phosphoinositide hydrolysis relative to carbachol", "format": "functional, cell-based", "conditions": "L929", "summary_of_the_method": "as §1"}, "[6]": {"molecular_target": "T4, Muscarinic acetylcholine receptor M1/M5 chimeric protein (Homo sapiens) (UniProt P11229+P08912)", "assay": "Agonist activity at human M1/M5(o2o3) chimeric receptor expressed in A9 L cells assessed as stimulation of phosphoinositide hydrolysis relative to carbachol", "format": "functional, cell-based", "conditions": "L929", "summary_of_the_method": "as §1"}, "[7]": {"tested_on": "T5, Muscarinic acetylcholine receptor M1 (Homo sapiens), P11229 [E170K]", "T5 sequence (whole entry)": "T2 sequence (P11229 whole entry) with E170K", "assay": "Agonist activity at human M1 receptor E170K mutant expressed in A9 L cells assessed as stimulation of phosphoinositide hydrolysis relative to carbachol", "format": "functional, cell-based", "conditions": "L929", "summary_of_the_method": "as §1"}, "[8]": {"molecular_target": "T4, Muscarinic acetylcholine receptor M1/M5 chimeric protein (Homo sapiens)", "assay": "Agonist activity at human M1/M5(o3) chimeric receptor expressed in A9 L cells assessed as stimulation of phosphoinositide hydrolysis relative to carbachol", "format": "functional, cell-based", "conditions": "L929", "summary_of_the_method": "as §1"}, "[9]": {"molecular_target": "T2, Muscarinic acetylcholine receptor M1/M5 chimeric protein", "assay": "Inhibition of [3H](R)-QNB binding to human M1/M5(o2o3) chimeric receptor expressed in A9 L cells", "format": "cell-based, A9L"}, "[10]": {"molecular_target": "T2, Muscarinic acetylcholine receptor M1/M5 chimeric protein", "assay": "Agonist activity at human M1/M5(o3) chimeric receptor expressed in A9 L cells assessed as stimulation of phosphoinositide hydrolysis", "format": "functional, cell-based, L929"}, "[11]": {"molecular_target": "T4, Muscarinic acetylcholine receptor M1/M5 chimeric protein (Homo sapiens)", "assay": "Agonist activity at human M1/M5(o2) chimeric receptor expressed in A9 L cells assessed as stimulation of phosphoinositide hydrolysis relative to carbachol", "format": "functional, cell-based", "conditions": "L929", "summary_of_the_method": "as §1"}, "[12]": {"molecular_target": "T2, Muscarinic acetylcholine receptor M1/M5 chimeric protein", "assay": "Agonist activity at human M1/M5(o2) chimeric receptor expressed in A9 L cells assessed as stimulation of phosphoinositide hydrolysis", "format": "functional, cell-based, L929"}, "[13]": {"molecular_target": "T2, Muscarinic acetylcholine receptor M1/M5 chimeric protein", "assay": "Inhibition of [3H](R)-QNB binding to human M1/M5(o3) chimeric receptor expressed in A9 L cells", "format": "cell-based, A9L"}, "[14]": {"molecular_target": "Muscarinic acetylcholine receptor M1 (Homo sapiens, UniProt P11229, Q185E)", "sequence (P11229 whole entry Q185E)": "as the sequence (P11229 whole entry E170K) above, with K170E, Q185E counted along it", "format": "functional, cell-based, L929"}, "[15]": {"molecular_target": "T6, Muscarinic acetylcholine receptor M1 (Homo sapiens) (UniProt P11229)", "T6 sequence (whole entry)": "T2 sequence (P11229 whole entry)", "assay": "Agonist activity at human M1 receptor expressed in A9 L cells assessed as stimulation of phosphoinositide hydrolysis relative to carbachol", "format": "functional, cell-based", "conditions": "L929", "summary_of_the_method": "as §1"}},
  "note": "Substitutions are numbered along the chain they refer to. The source made the active and inactive calls. The rule behind the calls is not given here.",
  "data": [
    {"smiles": "CN1CCC=C(c2nsnc2OCCOCCOCCOCCOc2nsnc2C2=CCCN(C)C2)C1", "values": [
      {"measurement": "Activity", "setting": "[1]", "value": "inactive"},
      {"measurement": "EC50", "setting": "[2]", "value": 0.01, "unit": "µM"},
      {"measurement": "Ki", "setting": "[3]", "value": 0.1, "unit": "µM"},
      {"measurement": "Ki", "setting": "[4]", "value": 0.0398, "unit": "µM"},
      {"measurement": "Smax", "setting": "[5]", "value": 50, "unit": "%"},
      {"measurement": "Smax", "setting": "[6]", "value": 2, "unit": "%"},
      {"measurement": "Smax", "setting": "[7]", "value": 66, "unit": "%"},
      {"measurement": "Smax", "setting": "[8]", "value": 23, "unit": "%"},
      {"measurement": "Ki", "setting": "[9]", "value": 0.1, "unit": "µM"},
      {"measurement": "EC50", "setting": "[10]", "value": 0.631, "unit": "µM"},
      {"measurement": "Smax", "setting": "[11]", "value": 34, "unit": "%"},
      {"measurement": "EC50", "setting": "[12]", "value": 0.0794, "unit": "µM"},
      {"measurement": "Ki", "setting": "[13]", "value": 0.02, "unit": "µM"},
      {"measurement": "EC50", "setting": "[14]", "value": 0.0501, "unit": "µM"},
      {"measurement": "Smax", "setting": "[15]", "value": 69, "unit": "%"}
    ]}
  ]
}
